# Results as given in ChEMBL document CHEMBL3526056, “Characterization of in vitro glucuronidation clearance of a range of drugs in human kidney microsomes: comparison with liver and intestinal glucuronidation and impact of albumin” (Drug Metab Dispos, 2012).
# Key:
# [1] = Drug metabolism in human intestinal microsomes assessed as UGT1A9/2B7-mediated unbound intrinsic glucuronidation clearance at 1 uM after 30 to 60 mins by LC-MS/MS analysis in presence of 1% bovine serum albumin; assay type: ADME, Intestine
# [2] = Clearance in iv dosed human; assay type: ADME, organism-based; conditions: in vivo
# [3] = Renal clearance in human; assay type: ADME, organism-based, Kidney; conditions: in vivo
# [4] = test system: Liver microsome; assay: Fraction metabolized glucuronidation in human liver microsomes in presence of UDP-glucuronosyltransferase; assay type: ADME
# [5] = test system: Liver microsome; assay: Fraction metabolized glucuronidation in human liver microsomes in presence of UDP-glucuronosyltransferase and bovine serum albumin; assay type: ADME
# [6] = Fraction unbound in human liver microsomes at 1 uM after 30 to 60 mins by LC-MS/MS analysis; assay type: ADME
# [7] = Fraction unbound in human kidney microsomes at 1 uM after 30 to 60 mins by LC-MS/MS analysis; assay type: ADME
# [8] = Fraction unbound in human intestinal microsomes at 1 uM after 30 to 60 mins by LC-MS/MS analysis; assay type: ADME, Intestine, Microsome
# [9] = test system: Liver microsome; assay: Fraction unbound in human liver microsomes at 1 uM after 30 to 60 mins by LC-MS/MS analysis in presence of 1% bovine serum albumin; assay type: ADME; conditions: microsomes, 1 µM
# [10] = test system: Liver microsome; assay: Unbound intrinsic glucuronidation clearance in human liver microsomes at 1 uM after 30 to 60 mins by LC-MS/MS analysis in presence of UDP-glucuronosyltransferase; assay type: ADME
# Method in brief: (§1)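 Alamethicin-activated pooled microsomes (HLM 150 donors; HKM 8; HIM 18). Drug at 1 μM final, preincubated 5 min at 37°C in 0.1 M phosphate pH 7.1 with 3.45 mM MgCl2, 1.15 mM EDTA, 115 μM saccharic acid lactone. Started with […] cofactor (5 mM final), 30–60 min. Cofactor-free controls. Parent depletion by LC-MS/MS, single-exponential k. Corrected by HLM-dialysis fu,inc. Duplicates; n=3 (HIM n=1).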
# [11] = test system: Liver microsome; assay: Unbound intrinsic glucuronidation clearance in human liver microsomes at 1 uM after 30 to 60 mins by LC-MS/MS analysis in presence of UDP-glucuronosyltransferase and 1% bovine serum albumin; assay type: ADME
# [12] = Unbound intrinsic glucuronidation clearance in human kidney microsomes at 1 uM after 30 to 60 mins by LC-MS/MS analysis in presence of UDP-glucuronosyltransferase; assay type: ADME, microsome; method in brief: as §1
# [13] = Drug metabolism in human intestinal microsomes assessed as UGT1A9/2B7-mediated unbound intrinsic glucuronidation clearance at 1 uM after 30 to 60 mins by LC-MS/MS analysis; assay type: ADME, Intestine
# [14] = Unbound intrinsic glucuronidation clearance in human kidney microsomes at 1 uM after 30 to 60 mins by LC-MS/MS analysis in presence of UDP-glucuronosyltransferase and 1% bovine serum albumin; assay type: ADME, microsome
# [15] = Unbound intrinsic glucuronidation clearance in human intestinal microsomes at 1 uM after 30 to 60 mins by LC-MS/MS analysis in presence of UDP-glucuronosyltransferase; assay type: ADME, Intestine, Microsome; method in brief: as §1
# [16] = Unbound intrinsic glucuronidation clearance in human intestinal microsomes at 1 uM after 30 to 60 mins by LC-MS/MS analysis in presence of UDP-glucuronosyltransferase and 1% bovine serum albumin; assay type: ADME, Intestine, Microsome
# [17] = Drug metabolism in human liver microsomes assessed as UGT1A9/2B7-mediated unbound intrinsic glucuronidation clearance at 1 uM after 30 to 60 mins by LC-MS/MS analysis; assay type: ADME
# [18] = Drug metabolism in human kidney microsomes assessed as UGT1A9/2B7-mediated unbound intrinsic glucuronidation clearance at 1 uM after 30 to 60 mins by LC-MS/MS analysis; assay type: ADME
# [19] = Drug metabolism in human liver microsomes assessed as UGT1A9/2B7-mediated unbound intrinsic glucuronidation clearance at 1 uM after 30 to 60 mins by LC-MS/MS analysis in presence of 1% bovine serum albumin; assay type: ADME
# [20] = Drug metabolism in human kidney microsomes assessed as UGT1A9/2B7-mediated unbound intrinsic glucuronidation clearance at 1 uM after 30 to 60 mins by LC-MS/MS analysis in presence of 1% bovine serum albumin; assay type: ADME
# [21] = molecular target: T1, UDP-glucuronosyltransferase 1A1 (Homo sapiens, UniProt P22309); assay: Drug metabolism in human intestinal microsomes assessed as UGT1A1-mediated unbound intrinsic glucuronidation clearance at 1 uM after 30 to 60 mins by LC-MS/MS analysis in presence of 2% bovine serum albumin; assay type: ADME, Intestine
# T1 sequence (P22309 whole entry): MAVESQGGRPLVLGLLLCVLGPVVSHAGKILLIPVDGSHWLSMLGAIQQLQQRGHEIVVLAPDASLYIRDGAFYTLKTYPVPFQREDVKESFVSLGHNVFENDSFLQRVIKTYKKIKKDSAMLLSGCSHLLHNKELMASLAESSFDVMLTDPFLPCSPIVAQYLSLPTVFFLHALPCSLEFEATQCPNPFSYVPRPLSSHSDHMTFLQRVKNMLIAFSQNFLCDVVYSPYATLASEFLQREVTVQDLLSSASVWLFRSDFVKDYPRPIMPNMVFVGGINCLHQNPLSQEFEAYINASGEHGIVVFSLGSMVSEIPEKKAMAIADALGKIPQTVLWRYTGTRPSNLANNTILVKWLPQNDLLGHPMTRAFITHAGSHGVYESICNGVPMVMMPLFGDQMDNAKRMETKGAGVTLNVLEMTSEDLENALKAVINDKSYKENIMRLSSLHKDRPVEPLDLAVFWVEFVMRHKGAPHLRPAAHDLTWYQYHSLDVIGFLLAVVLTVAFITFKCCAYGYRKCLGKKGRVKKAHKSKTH
# [22] = molecular target: T1, UDP-glucuronosyltransferase 1A1; assay: Ratio of UGT1A1-mediated unbound intrinsic glucuronidation clearance in human intestinal microsomes to UGT1A1-mediated unbound intrinsic glucuronidation clearance in human liver microsomes at 1 uM in presence of 2% bovine serum albumin; assay type: ADME
# [23] = molecular target: T1, UDP-glucuronosyltransferase 1A1; assay: Ratio of UGT1A1-mediated unbound intrinsic glucuronidation clearance in human kidney microsomes to UGT1A1-mediated unbound intrinsic glucuronidation clearance in human intestinal microsomes at 1 uM in presence of 2% bovine serum albumin; assay type: ADME
# [24] = Fraction unbound in human liver microsomes at 1 uM […] by LC-MS/MS analysis in presence of 2% bovine serum albumin; assay type: ADME
# [25] = test system: Liver microsome; assay: Unbound intrinsic glucuronidation clearance in human liver microsomes at 1 uM after 30 to 60 mins by LC-MS/MS analysis in presence of UDP-glucuronosyltransferase and 2% bovine serum albumin; assay type: ADME
# Method in brief: (§2)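 Pooled alamethicin-activated human liver, kidney or intestinal microsomes. […] Duplicate incubations of 30–60 min, with no-cofactor controls. Parent depletion read by LC-MS/MS. k from a single-exponential fit, corrected by fu,inc.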
# [26] = molecular target: T1, UDP-glucuronosyltransferase 1A1; assay: Ratio of UGT1A1-mediated unbound intrinsic glucuronidation clearance in human kidney microsomes to UGT1A1-mediated unbound intrinsic glucuronidation clearance in human liver microsomes at 1 uM in presence of 2% bovine serum albumin; assay type: ADME
# [27] = molecular target: T1, UDP-glucuronosyltransferase 1A1; assay: Drug metabolism in human intestinal microsomes assessed as UGT1A1-mediated unbound intrinsic glucuronidation clearance at 1 uM after 30 to 60 mins by LC-MS/MS analysis; assay type: ADME, Intestine
# [28] = molecular target: T1, UDP-glucuronosyltransferase 1A1; assay: Ratio of UGT1A1-mediated unbound intrinsic glucuronidation clearance in human kidney microsomes to UGT1A1-mediated unbound intrinsic glucuronidation clearance in human liver microsomes at 1 uM; assay type: ADME
# [29] = Unbound intrinsic glucuronidation clearance in human kidney microsomes at 1 uM after 30 to 60 mins by LC-MS/MS analysis in presence of UDP-glucuronosyltransferase and 2% bovine serum albumin; assay type: ADME, microsome; method in brief: as §2
# [30] = Unbound intrinsic glucuronidation clearance in human intestinal microsomes at 1 uM after 30 to 60 mins by LC-MS/MS analysis in presence of UDP-glucuronosyltransferase and 2% bovine serum albumin; assay type: ADME, Intestine, Microsome; method in brief: as §2
# [31] = test system: Liver microsome; assay: Ratio of unbound intrinsic glucuronidation clearance in human liver microsomes in presence of 2% bovine serum albumin to unbound intrinsic glucuronidation clearance in human liver microsomes in absence of bovine serum albumin; assay type: ADME
# Method in brief: (§3)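 Ratios of mean scaled unbound CLint,UGT (per g tissue) between tissues, or between with and without BSA. Microsomal depletion assays at 1 μM, or 5 μM for propofol, in pH 7.1 phosphate at 37°C, read by LC-MS/MS. Kidney and liver n = 3, intestine n = 1, each in duplicate.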
# [32] = Ratio of unbound intrinsic glucuronidation clearance in human kidney microsomes in presence of 2% bovine serum albumin to unbound intrinsic glucuronidation clearance in human kidney microsomes in absence of bovine serum albumin; assay type: ADME, microsome; method in brief: as §3
# [33] = molecular target: T1, UDP-glucuronosyltransferase 1A1; assay: Drug metabolism in human liver microsomes assessed as UGT1A1-mediated unbound intrinsic glucuronidation clearance at 1 uM after 30 to 60 mins by LC-MS/MS analysis; assay type: ADME
# [34] = molecular target: T1, UDP-glucuronosyltransferase 1A1; assay: Drug metabolism in human kidney microsomes assessed as UGT1A1-mediated unbound intrinsic glucuronidation clearance at 1 uM after 30 to 60 mins by LC-MS/MS analysis; assay type: ADME
# [35] = molecular target: T1, UDP-glucuronosyltransferase 1A1; assay: Ratio of UGT1A1-mediated unbound intrinsic glucuronidation clearance in human intestinal microsomes to UGT1A1-mediated unbound intrinsic glucuronidation clearance in human liver microsomes at 1 uM; assay type: ADME
# [36] = molecular target: T1, UDP-glucuronosyltransferase 1A1; assay: Ratio of UGT1A1-mediated unbound intrinsic glucuronidation clearance in human kidney microsomes to UGT1A1-mediated unbound intrinsic glucuronidation clearance in human intestinal microsomes at 1 uM; assay type: ADME
# [37] = molecular target: T1, UDP-glucuronosyltransferase 1A1; assay: Drug metabolism in human liver microsomes assessed as UGT1A1-mediated unbound intrinsic glucuronidation clearance at 1 uM after 30 to 60 mins by LC-MS/MS analysis in presence of 2% bovine serum albumin; assay type: ADME
# [38] = molecular target: T1, UDP-glucuronosyltransferase 1A1; assay: Drug metabolism in human kidney microsomes assessed as UGT1A1-mediated unbound intrinsic glucuronidation clearance at 1 uM after 30 to 60 mins by LC-MS/MS analysis in presence of 2% bovine serum albumin; assay type: ADME
# [39] = molecular target: UDP-glucuronosyltransferase 1A1 (Homo sapiens) (UniProt P22309); assay: Drug metabolism in human intestinal microsomes assessed as UGT1A1-mediated unbound intrinsic glucuronidation clearance at 1 uM after 30 to 60 mins by LC-MS/MS analysis in presence of 2% bovine serum albumin
smiles,measurement,setting,value
O=C(O)Cc1ccccc1Nc1c(Cl)cccc1Cl [DICLOFENAC],CL free,[1],6.7 mL/min/g
same,clearance,[2],4.84 mL/min/kg
same,CL renal,[3],0.06 mL/min/kg
same,Drug metabolism,[4],0.62
same,Drug metabolism,[5],0.65
same,fraction unbound at 1 µM,[6],0.98
same,fraction unbound at 1 µM,[7],0.99
same,fraction unbound at 1 µM,[8],0.98
same,Fu,[9],0.02
same,CL free,[10],761 µL/min/mg
same,CL free,[11],1190 µL/min/mg
same,CL free,[12],177 µL/min/mg
same,CL free,[13],1.54 mL/min/g
same,CL free,[14],543 µL/min/mg
same,CL free,[15],74.9 µL/min/mg
same,CL free,[16],325 µL/min/mg
same,CL free,[17],30.5 mL/min/g
same,CL free,[18],2.27 mL/min/g
same,CL free,[19],47.4 mL/min/g
same,CL free,[20],6.95 mL/min/g
O=C1[C@H](CC[C@H](O)c2ccc(F)cc2)[C@@H](c2ccc(O)cc2)N1c1ccc(F)cc1 [EZETIMIBE],CL free,[21],23.8 mL/min/g
same,Ratio,[22],0.115
same,Ratio,[23],0.266
same,fraction unbound at 1 µM,[6],0.3
same,fraction unbound at 1 µM,[7],0.18
same,fraction unbound at 1 µM,[8],0.18
same,fraction unbound at 1 µM,[24],0.05
same,CL free,[10],2930 µL/min/mg
same,CL free,[25],5180 µL/min/mg
same,CL free,[12],295 µL/min/mg
same,Ratio,[26],0.031
same,CL free,[27],8.61 mL/min/g
same,Ratio,[28],0.032
same,CL free,[29],495 µL/min/mg
same,CL free,[15],418 µL/min/mg
same,CL free,[30],1160 µL/min/mg
same,Ratio,[31],1.8
same,Ratio,[32],1.7
same,CL free,[33],117 mL/min/g
same,CL free,[34],3.78 mL/min/g
same,Ratio,[35],0.073
same,Ratio,[36],0.439
same,CL free,[37],207 mL/min/g
same,CL free,[38],6.34 mL/min/g
same,CL free,[39],23.8 mL/min/g
